From ChEMBL document CHEMBL1144038, “Fluorinated methylenecyclopropane analogues of nucleosides. Synthesis and antiviral activity of (Z)- and (E)-9-{[(2-fluoromethyl-2-hydroxymethyl)-cyclopropylidene]methyl}adenine and -guanine” (Bioorg Med Chem, 2008)
Active and inactive are the calls of the source. No cut-off for these calls is given here.

Experiments:
[1] = system: Human gammaherpesvirus 4; assay: Antiviral activity against Epstein-Barr virus infected in human akata cells; type: functional, organism-based; details: human gammaherpesvirus 4, Akata
How it was run: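 Akata cells kept in RPMI 1640 with 10% fetal bovine serum, L-glutamine, penicillin and gentamicin at 37 °C, 5% CO2. Lytic infection induced in latently infected cells with F(ab')2 goat anti-human IgG. Total DNA purified; EBV genome copies quantified by real-time TaqMan PCR (900 nM primers, 200 nM probe).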

[2] = Cytotoxicity against human akata cells by DNA hybridization assay; type: cell-based
How it was run: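 Latently infected Akata cells grown in RPMI 1640 with 10% fetal bovine serum, L-glutamine, penicillin and gentamicin at 37 °C in humidified 5% CO2.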

[3] = system: Human gammaherpesvirus 4; assay: Antiviral activity against Epstein-Barr virus infected in human daudi cells by DNA hybridization assay; type: functional, organism-based; details: human gammaherpesvirus 4, Daudi
[4] = system: Human gammaherpesvirus 4; assay: Antiviral activity against Epstein-Barr virus infected in human daudi cells by viral capsid immunofluorescence ELISA; type: functional, organism-based; details: human gammaherpesvirus 4, Daudi
[5] = Selectivity index, ratio of CC50 for human Daudi cells to EC50 for Epstein-Barr virus; type: functional
[6] = Cytotoxicity against human Daudi cells by DNA hybridization assay; type: cell-based
[7] = system: Hepatitis C virus; assay: Antiviral activity against Hepatitis C virus infected in human Huh7 AVA5 cells by replicon assay; type: functional, organism-based, Hepacivirus hominis; details: Huh-7
How it was run: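 HCV subgenomic CON1 genotype 1b replicon line AVA5 (Huh7), sub-confluent cultures. Compound added daily in fresh medium for 3 days. Assessed 24 h after last dose: intracellular HCV RNA by blot hybridization for EC50; cytotoxicity (CC50) by neutral red dye uptake.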

[8] = Cytotoxicity against human Huh7 AVA5 cells; type: cell-based, Huh-7
How it was run: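 AVA5 replicon cells (Huh7 carrying subgenomic CON1 HCV, genotype 1b) kept as sub-confluent cultures. Compound given daily in fresh medium for 3 days. Viability was read by neutral red dye uptake 24 h after the last dose.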

[9] = system: Human betaherpesvirus 5; assay: Antiviral activity against Human cytomegalovirus Towne infected in HFF cells by plaque reduction assay; type: functional, organism-based; details: Human betaherpesvirus 5, Towne
[10] = system: Human betaherpesvirus 5; assay: Antiviral activity against Human cytomegalovirus AD169 infected in HFF cells by plaque reduction assay; type: functional, organism-based
[11] = Cytotoxicity against HFF cells; type: cell-based; details: human
[12] = Selectivity index, ratio of CC50 for human akata cells to EC50 for Epstein-Barr virus; type: functional
[13] = system: Human gammaherpesvirus 4; assay: Antiviral activity against Epstein-Barr virus infected in human H1 cells by DNA hybridization assay; type: functional, organism-based; details: human gammaherpesvirus 4, H1

Row | SMILES | EC50 [1] | CC50 [2] | EC50 [3] | Selectivity index [5] | CC50 [6] | other results
1 | Nc1nc2c(ncn2/C=C2\CC2(CO)CF)c(=O)[nH]1 (stereo not drawn) | 3.2 µM | 64.1 µM | – | – | – | –
2 | Nc1nc2c(ncn2/C=C2\CC2(F)CO)c(=O)[nH]1 (stereo not drawn) | – | – | 29.1 µM | >6.8 | > 199 µM | EC50 [4]: < 0.32 µM
3 | Nc1ncnc2c1ncn2/C=C1/CC1(CO)CF (stereo not drawn) | 0.5 µM | 55.7 µM | – | – | – | EC50 [7]: 6.5 µM; CC50 [8]: 11 µM; EC50 [9]: 46 µM; Activity [10]: inactive; CC50 [11]: > 100 µM
4 | Nc1nc2c(ncn2/C=C2/CC2(CO)CF)c(=O)[nH]1 (stereo not drawn) | 7.5 µM | 59.7 µM | – | – | – | –
5 | Nc1nc2c(ncn2/C=C2/CC2(F)CO)c(=O)[nH]1 (stereo not drawn) | – | – | 8 µM | >24.9 | > 199 µM | –
6 | Nc1ncnc2c1ncn2/C=C1/CC1(F)CO (stereo not drawn) | – | – | 6.8 µM | >31.3 | > 213 µM | –
7 | Nc1nc2c(ncn2/C=C2/CC2(CO)CO)c(=O)[nH]1 [FILOCICLOVIR] | – | > 100 µM | – | – | – | Selectivity index [12]: > 40
8 | Nc1ncnc2c1ncn2/C=C1\CC1(F)CO (stereo not drawn) | – | – | 167 µM | >1.25 | > 209 µM | EC50 [4]: 2.3 µM; EC50 [13]: 3.6 µM
9 | Nc1nc2c(ncn2COC(CO)CO)c(=O)[nH]1 [GANCICLOVIR] | – | – | – | – | – | EC50 [9]: 2.5 µM; CC50 [11]: > 100 µM
10 | Nc1nc2c(ncn2COCCO)c(=O)[nH]1 [ACYCLOVIR] | 1.7 µM | – | – | – | – | –
11 | Nc1ncnc2c1ncn2/C=C1\CC1(CO)CF (stereo not drawn) | 3.4 µM | 53.6 µM | – | – | – | –
